This is an account of results in ChEMBL document CHEMBL1157352, “Potent, Plasmodium-selective farnesyltransferase inhibitors that arrest the growth of malaria parasites: structure-activity relationships of ethylenediamine-analogue scaffolds and homology model validation” (J Med Chem, 2008).

Assay [1] has as its system Plasmodium falciparum. Description: Inhibition of Plasmodium falciparum PFT at 50 nM.
Assay [2] is described as follows: Selectivity for Plasmodium falciparum PFT over rat PFT.
The subject of assay [3] is Plasmodium falciparum. Description: Inhibition of Plasmodium falciparum PFT at 5 nM.
Assay [4] in a line: Inhibition of rat PFT by scintillation proximity assay. (SPA uses beads or plates that emit light when radiolabelled molecules are held near them.)
Assay [5] is described as follows: Inhibition of Plasmodium falciparum PFT.
The subject of assay [6] is Plasmodium falciparum. The assay is described as follows: Antimalarial activity in Plasmodium falciparum K1 infected erythrocytes by [3H]hypoxanthine uptake. Type of assay: functional. As to conditions: K1, 72 h, read-out: ED50 (the source's name). In short, it runs like this:
(§1)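 Parasites kept per Trager–Jensen in RPMI-1640 with 2 mM L-glutamine, 25 mM HEPES, 33 mM NaHCO3, gentamicin, 20% heat-inactivated human A+ plasma. Compound in DMSO added to culture at 0.5% parasitemia and hematocrit; 37 °C, 5% CO2/5% O2/90% N2, 48 h. [8-3H]hypoxanthine (0.3 µCi) added for a further 24 h, then harvested and scintillation-counted. Uninfected-RBC background subtracted; DMSO vehicle taken as 100% growth. ED50 by linear regression.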

Assay [7] relates to Plasmodium falciparum. The assay is described as follows: Antimalarial activity in Plasmodium falciparum 3D7 infected erythrocytes as [3H]hypoxanthine uptake. Type of assay: functional. As to conditions: 3D7, 72 h, read-out: ED50 (the source's name). In short, it runs like this:
as §1

With `Cn1cnc(S(=O)(=O)N(CCN(Cc2cncn2C)c2ccc(C#N)cc2)CC2CCN(C(=O)OC(C)(C)C)CC2)c1`, the inhibition in assay [1] was determined as 96%; in assay [3] it was 81%. Also, the Selectivity ratio in assay [2] was found to be 117. Half-maximal inhibition in assay [4] (IC50) was put at 0.14 µM.
In the case of `Cn1cnc(S(=O)(=O)N(CCCN(Cc2cncn2C)c2ccc(C#N)cc2)CC2CCN(C(=O)OC(C)(C)C)CC2)c1`, the inhibition in assay [1] was determined as 94%; in assay [3] it was 73%. In assay [5], the midpoint of inhibition, the IC50, lay at 0.001 µM.
The compound `Cn1cnc(S(=O)(=O)N(Cc2ccccc2)[C@H]2CC[C@@H](N(Cc3cncn3C)c3ccc(C#N)cc3)CC2)c1` displayed an inhibition in assay [1] of 23%. Further, the EC50 in assay [6] amounted to 2.75 µM.
As to `Cn1cnc(S(=O)(=O)N(CCCN(Cc2cncn2C)c2ccc(C#N)cc2)Cc2ccccc2)c1`, the results for the inhibition in assay [1] and in assay [3] were 71% and 16%, respectively. For the same compound, the EC50 in assay [6] turned out to be 2.65 µM.
As to `Cn1cnc(S(=O)(=O)N(CCN(Cc2cncn2C)c2ccc(C#N)cc2)Cc2ccsc2)c1`, the inhibition in assay [1] is 100%; in assay [3], 91%. Moreover, the EC50 in assay [7] amounted to 0.15 µM; in assay [6], 0.24 µM.
For the compound `Cn1cnc(S(=O)(=O)N(Cc2ccsc2)CC(C)(C)N(Cc2cncn2C)c2ccc(C#N)cc2)c1`, in assay [1], the inhibition stood at 70%. The EC50 in assay [7] amounted to 2.45 µM.
On to `Cn1cnc(S(=O)(=O)N(CC2CCN(C(=O)OC(C)(C)C)CC2)[C@H]2CC[C@H](N(Cc3cncn3C)c3ccc(C#N)cc3)CC2)c1`, for which the inhibition in assay [1] was 0%. The EC50 in assay [6] came to 1.2 µM.
In the same order, the values of `Cn1cnc(S(=O)(=O)N(CC2CCN(C(=O)OC(C)(C)C)CC2)[C@H]2CC[C@@H](N(Cc3cncn3C)c3ccc(C#N)cc3)CC2)c1` are 0% and 0.65 µM.
With `Cn1cnc(S(=O)(=O)N(CC2CCN(C(=O)OC(C)(C)C)CC2)CC(C)(C)N(Cc2cncn2C)c2ccc(C#N)cc2)c1`, the inhibition in assay [1] was 87%. For the same compound, the Selectivity ratio in assay [2] amounted to 136. Further, the concentration for half-maximal inhibition (IC50) amounted to 0.0011 µM in assay [5] and 0.15 µM in assay [4].
On to `Cc1ccccc1CN(CC(C)(C)N(Cc1cncn1C)c1ccc(C#N)cc1)S(=O)(=O)c1cn(C)cn1`, for which the inhibition in assay [1] stood at 98%; in assay [3] it was 91%.
The corresponding values for `Cc1ccccc1CN(CCCN(Cc1cncn1C)c1ccc(C#N)cc1)S(=O)(=O)c1cn(C)cn1` are 76% and 24%.
Turning to `Cc1ccccc1CN(CCN(Cc1cncn1C)c1ccc(C#N)cc1)S(=O)(=O)c1cn(C)cn1`, the values for the inhibition in assay [1] and in assay [3] were 99% and 95%, respectively.
In the same order, the values of `Cn1cnc(S(=O)(=O)N(CC2CCN(c3ncccn3)CC2)CC(C)(C)N(Cc2cncn2C)c2ccc(C#N)cc2)c1` are 100% and 93%.
The corresponding values for `Cn1cnc(S(=O)(=O)N(CCCN(Cc2cncn2C)c2ccc(C#N)cc2)CC2CCN(c3ncccn3)CC2)c1` are 93% and 62%.
In the same order, the values of `Cn1cnc(S(=O)(=O)N(CCCN(Cc2cncn2C)c2ccc(C#N)cc2)Cc2ccsc2)c1` are 73% and 18%.
`Cn1cnc(S(=O)(=O)N(CCN(Cc2cncn2C)c2ccc(C#N)cc2)CC2CCN(c3ncccn3)CC2)c1`: the inhibition in assay [1] was determined as 96%; in assay [3] it was 74%.
The corresponding values for `Cn1cnc(S(=O)(=O)N(CCN(Cc2cncn2C)c2ccc(C#N)cc2)Cc2ccccc2)c1` are 98% and 86%.
In the case of `Cn1cnc(S(=O)(=O)N(Cc2ccccc2)CC(C)(C)N(Cc2cncn2C)c2ccc(C#N)cc2)c1`, the inhibition in assay [1] is 100%; in assay [3], 88%.
In turn, `Cn1cnc(S(=O)(=O)N(Cc2ccccc2)[C@H]2CC[C@H](N(Cc3cncn3C)c3ccc(C#N)cc3)CC2)c1` gave an inhibition in assay [1] of 73%.
As to `Cn1cnc(S(=O)(=O)N(CC2CCN(C(=O)OC(C)(C)C)CC2)[C@@H]2CCC[C@@H]2N(Cc2cncn2C)c2ccc(C#N)cc2)c1` (racemic), the inhibition in assay [1] came to 2%; in assay [3] it was 3%. In assay [2], the Selectivity ratio is more than 2.9. Also, in assay [6], the EC50 worked out at 1.25 µM. The 50% inhibitory concentration (IC50) in assay [5] was 0.35 µM; in assay [4] it was more than 1 µM.
Consider `Cn1cnc(S(=O)(=O)N(CC2CCN(c3ncccn3)CC2)[C@@H]2CCC[C@@H]2N(Cc2cncn2C)c2ccc(C#N)cc2)c1` (racemic), for which the inhibition came to 0% in assay [1] and 10% in assay [3]. Also, the results for the EC50 in assay [7] and in assay [6] were 3 µM and 2.5 µM, respectively.
In the same order, the values of `Cn1cnc(S(=O)(=O)N(Cc2ccsc2)[C@H]2CCC[C@@H]2N(Cc2cncn2C)c2ccc(C#N)cc2)c1` (racemic) are 57%, 11%, 2.7 µM and 2.7 µM.
`Cc1ccccc1CN([C@@H]1CC[C@@H](N(Cc2cncn2C)c2ccc(C#N)cc2)C1)S(=O)(=O)c1cn(C)cn1` (racemic) gave an inhibition in assay [1] of 33%. The EC50 in assay [7] worked out at 2.4 µM; in assay [6], 2.2 µM.
As to `Cc1ccccc1CN([C@@H]1CCC[C@@H]1N(Cc1cncn1C)c1ccc(C#N)cc1)S(=O)(=O)c1cn(C)cn1` (racemic), the inhibition is 17% in assay [1] and 16% in assay [3]. The EC50 in assay [7] and in assay [6] was 2.8 µM throughout.
Regarding `Cn1cnc(S(=O)(=O)N(Cc2ccsc2)[C@@H]2CCC[C@@H]2N(Cc2cncn2C)c2ccc(C#N)cc2)c1` (racemic), the inhibition in assay [1] worked out at 9%; in assay [3], 0%. For the same compound, the EC50 was more than 5 µM in assay [7] and 4.2 µM in assay [6].
On to `Cc1ccccc1CN([C@H]1CC[C@@H](N(Cc2cncn2C)c2ccc(C#N)cc2)C1)S(=O)(=O)c1cn(C)cn1` (racemic), for which the inhibition in assay [1] was 24%. The EC50 is 2.4 µM in assay [7] and 2.6 µM in assay [6].
The corresponding values for `Cn1cnc(S(=O)(=O)N(CC2CCN(c3ncccn3)CC2)[C@H]2CC[C@@H](N(Cc3cncn3C)c3ccc(C#N)cc3)C2)c1` (racemic) are 6%, 0.6 µM and 0.72 µM.
Turning to `Cc1ccccc1CN([C@H]1CCC[C@@H]1N(Cc1cncn1C)c1ccc(C#N)cc1)S(=O)(=O)c1cn(C)cn1` (racemic), the inhibition in assay [1] is 35%; in assay [3], 12%. The EC50 is 3 µM in assay [7] and 3.2 µM in assay [6].
In the same order, the values of `Cn1cnc(S(=O)(=O)N(CC2CCN(C(=O)OC(C)(C)C)CC2)[C@H]2CC[C@@H](N(Cc3cncn3C)c3ccc(C#N)cc3)C2)c1` (racemic) are 83%, 33%, 0.3 µM and 0.125 µM.
In turn, `Cn1cnc(S(=O)(=O)N(CC2CCN(c3ncccn3)CC2)[C@@H]2CC[C@@H](N(Cc3cncn3C)c3ccc(C#N)cc3)C2)c1` (racemic) displayed an inhibition in assay [1] of 38%. Besides, the EC50 in assay [7] amounted to 2.6 µM; in assay [6], 1.5 µM.
Take `Cn1cnc(S(=O)(=O)N(CC2CCN(c3ncccn3)CC2)[C@H]2CCC[C@@H]2N(Cc2cncn2C)c2ccc(C#N)cc2)c1` (racemic): the inhibition in assay [1] came to 28%; in assay [3], 12%. Also, the EC50 in assay [7] was 2.6 µM; in assay [6] it was 0.75 µM.
The corresponding values for `Cn1cnc(S(=O)(=O)N(Cc2ccccc2)[C@@H]2CC[C@@H](N(Cc3cncn3C)c3ccc(C#N)cc3)C2)c1` (racemic) are 93%, 65%, 0.34 µM and 0.145 µM.
With `Cn1cnc(S(=O)(=O)N(Cc2ccccc2)[C@H]2CCC[C@@H]2N(Cc2cncn2C)c2ccc(C#N)cc2)c1` (racemic), the inhibition came to 42% in assay [1] and 20% in assay [3]. The figures for the EC50 in assay [7] and in assay [6] were 3.1 µM and 2.35 µM, respectively.
`Cn1cnc(S(=O)(=O)N(Cc2ccccc2)[C@H]2CC[C@@H](N(Cc3cncn3C)c3ccc(C#N)cc3)C2)c1` (racemic): the inhibition in assay [1] came out at 40%; in assay [3], 4%. For the same compound, the EC50 in assay [7] was found to be 0.7 µM.
Turning to `Cn1cnc(S(=O)(=O)N(CC2CCN(C(=O)OC(C)(C)C)CC2)[C@H]2CCC[C@@H]2N(Cc2cncn2C)c2ccc(C#N)cc2)c1` (racemic), the inhibition in assay [1] turned out to be 82%; in assay [3] it was 41%. For the same compound, the Selectivity ratio in assay [2] was more than 100. In assay [7], the EC50 amounted to 2.65 µM. Further, the values for the 50% inhibitory concentration (IC50) in assay [5] and in assay [4] were 0.01 µM and more than 1 µM, respectively.
With `Cn1cnc(S(=O)(=O)N(Cc2ccccc2)[C@@H]2CCC[C@@H]2N(Cc2cncn2C)c2ccc(C#N)cc2)c1` (racemic), the inhibition in assay [1] and in assay [3] was 0% each time. Besides, the EC50 in assay [7] is more than 5 µM.
For the compound `Cn1cnc(S(=O)(=O)N(CC2CCN(C(=O)OC(C)(C)C)CC2)[C@@H]2CC[C@@H](N(Cc3cncn3C)c3ccc(C#N)cc3)C2)c1` (racemic), the inhibition is 97% in assay [1] and 86% in assay [3]. In addition, in assay [7], the EC50 was determined as 0.31 µM. In assay [5], this compound showed a concentration for half-maximal inhibition (IC50) of 0.0031 µM.
In assay [1], `Cn1cnc(S(=O)(=O)N(Cc2ccsc2)[C@@H]2CC[C@@H](N(Cc3cncn3C)c3ccc(C#N)cc3)C2)c1` (racemic) showed an inhibition of 56%. The EC50 in assay [7] worked out at 1.5 µM; in assay [6] it was 1.2 µM.
In turn, `Cn1cnc(S(=O)(=O)N(Cc2ccsc2)[C@H]2CC[C@@H](N(Cc3cncn3C)c3ccc(C#N)cc3)C2)c1` (racemic) yielded an inhibition in assay [1] of 15%. Moreover, the EC50 turned out to be 2.4 µM in assay [7] and 2.5 µM in assay [6].

The inhibition is the drop in the measured response relative to a control, in per cent. Low values mean little suppression, high ones strong suppression. The IC50 is the concentration at which inhibition is half-maximal. High values mean weaker potency, low ones greater potency.
